Data on four compounds can be found in ChEMBL document CHEMBL3580633, “Benzoxaborole antimalarial agents. Part 4. Discovery of potent 6-(2-(alkoxycarbonyl)pyrazinyl-5-oxy)-1,3-dihydro-1-hydroxy-2,1-benzoxaboroles” (J Med Chem, 2015).

SMILES strings stand for the structures.

For data set [1], the system named is Plasmodium berghei. The data set can be described thus: Antiplasmodial activity against Plasmodium berghei infected in Swiss Webster mouse assessed as mouse survival at 33 mg/kg, po dosed once daily for 4 consecutive days beginning 1 hr after initial infection and measured on day 7 post infection by Giemsa staining method. It counts as functional. Summed up: (§1)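 Female Swiss Webster mice (about 20 g) were infected ip with 6 × 10^6 P. berghei-infected erythrocytes from a donor mouse. They were dosed by oral gavage once daily for 4 days, starting 1 h post-infection, in PEG 300/propylene glycol/water (55/25/20 by weight). Parasitemia was read daily on Giemsa smears from day 4, and mice were euthanized above 50% parasitemia. Percent survival was tracked to 21 days.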

Data set [2] deals with Plasmodium berghei. Nature of the data set: Antiplasmodial activity against Plasmodium berghei infected in Swiss Webster mouse assessed as mouse survival at 100 mg/kg, po dosed once daily for 4 consecutive days beginning 1 hr after initial infection and measured on day 4 post infection by Giemsa staining method. The data set is classed as functional. Summed up: (§2)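 Female Swiss Webster mice (about 20 g) infected ip with 6 × 10^6 P. berghei-infected erythrocytes. Oral gavage once daily for 4 days, starting 1 h after infection. Vehicle PEG300/propylene glycol/water (55/25/20 by weight). Giemsa-smear parasitemia counted daily from day 4. Mice euthanised above 50% parasitemia. Survival followed to day 21, 5 mice per dose, chloroquine 30 mg/kg as reference.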

Data set [3] has as its system Plasmodium berghei. Nature of the data set: Antiplasmodial activity against Plasmodium berghei infected in Swiss Webster mouse assessed as mouse survival at 1 mg/kg, po dosed once daily for 4 consecutive days beginning 1 hr after initial infection and measured on day 5 post infection by Giemsa staining method. It counts as functional. The method in brief:
as §2

Data set [4] has as its system Plasmodium berghei. Nature of the data set: Antiplasmodial activity against Plasmodium berghei infected in Swiss Webster mouse assessed as mouse survival at 11 mg/kg, po dosed once daily for 4 consecutive days beginning 1 hr after initial infection and measured on day 7 post infection by Giemsa staining method. The data set is classed as functional. Summed up:
as §2

Data set [5] deals with Plasmodium berghei. Nature of the data set: Antiplasmodial activity against Plasmodium berghei infected in Swiss Webster mouse assessed as mouse survival at 100 mg/kg, po dosed once daily for 4 consecutive days beginning 1 hr after initial infection and measured on day 11 post infection by Giemsa staining method. It counts as functional. The method in brief:
as §2

The subject of data set [6] is Plasmodium berghei. Nature of the data set: Antiplasmodial activity against Plasmodium berghei infected in Swiss Webster mouse assessed as mouse survival at 3 mg/kg, po dosed once daily for 4 consecutive days beginning 1 hr after initial infection and measured on day 6 post infection by Giemsa staining method. The data set is classed as functional. Summed up: as §2

The test system of data set [7] is Plasmodium berghei. Nature of the data set: Antiplasmodial activity against Plasmodium berghei infected in Swiss Webster mouse assessed as mouse survival at 100 mg/kg, po dosed once daily for 4 consecutive days beginning 1 hr after initial infection and measured on day 5 post infection by Giemsa staining method. The data set is classed as functional. The method in brief: as §2

In data set [8] the test system is Plasmodium berghei. The data set can be described thus: Antiplasmodial activity against Plasmodium berghei infected in Swiss Webster mouse assessed as mouse survival at 100 mg/kg, po dosed once daily for 4 consecutive days beginning 1 hr after initial infection and measured on day 12 post infection by Giemsa staining method. It counts as functional. The method in brief: as §2

Data set [9] concerns Plasmodium berghei. Nature of the data set: Antiplasmodial activity against Plasmodium berghei infected in Swiss Webster mouse assessed as mouse survival at 11 mg/kg, po dosed once daily for 4 consecutive days beginning 1 hr after initial infection and measured on day 12 post infection by Giemsa staining method. It counts as functional. Summed up:
as §2

For data set [10], the system named is Plasmodium berghei. Nature of the data set: Antiplasmodial activity against Plasmodium berghei infected in Swiss Webster mouse assessed as mouse survival at 3 mg/kg, po dosed once daily for 4 consecutive days beginning 1 hr after initial infection and measured on day 4 post infection by Giemsa staining method. The data set is classed as functional. Summed up:
as §2

Data set [11] has as its system Plasmodium berghei. The data set can be described thus: Antiplasmodial activity against Plasmodium berghei infected in Swiss Webster mouse assessed as mouse survival at 33 mg/kg, po dosed once daily for 4 consecutive days beginning 1 hr after initial infection and measured on day 6 post infection by Giemsa staining method. It counts as functional. Summed up:
as §1

In data set [12] the test system is Plasmodium berghei. Nature of the data set: Antiplasmodial activity against Plasmodium berghei infected in Swiss Webster mouse assessed as mouse survival at 33 mg/kg, po dosed once daily for 4 consecutive days beginning 1 hr after initial infection and measured on day 9 post infection by Giemsa staining method. The data set is classed as functional. The method in brief:
as §1

The subject of data set [13] is Plasmodium berghei. Nature of the data set: Antiplasmodial activity against Plasmodium berghei infected in Swiss Webster mouse assessed as mouse survival at 100 mg/kg, po dosed once daily for 4 consecutive days beginning 1 hr after initial infection and measured on day 9 post infection by Giemsa staining method. The data set is classed as functional. The method in brief:
as §2

The subject of data set [14] is Plasmodium berghei. Nature of the data set: Antiplasmodial activity against Plasmodium berghei infected in Swiss Webster mouse assessed as mouse survival at 3 mg/kg, po dosed once daily for 4 consecutive days beginning 1 hr after initial infection and measured on day 5 post infection by Giemsa staining method. The data set is classed as functional. Summed up: as §2

For data set [15], the system named is Plasmodium berghei. The data set can be described thus: Antiplasmodial activity against Plasmodium berghei infected in Swiss Webster mouse assessed as mouse survival at 11 mg/kg, po dosed once daily for 4 consecutive days beginning 1 hr after initial infection and measured on day 4 post infection by Giemsa staining method. The data set is classed as functional. The method in brief: as §2

Data set [16] deals with Plasmodium berghei. The data set can be described thus: Antiplasmodial activity against Plasmodium berghei infected in Swiss Webster mouse assessed as mouse survival at 3 mg/kg, po dosed once daily for 4 consecutive days beginning 1 hr after initial infection and measured on day 7 post infection by Giemsa staining method. It counts as functional. The method in brief:
as §2

Data set [17] concerns Plasmodium berghei. The data set can be described thus: Antiplasmodial activity against Plasmodium berghei infected in Swiss Webster mouse assessed as mouse survival at 33 mg/kg, po dosed once daily for 4 consecutive days beginning 1 hr after initial infection and measured on day 11 post infection by Giemsa staining method. The data set is classed as functional. Summed up:
as §1

Data set [18] is described as follows: AUC (0 to infinity) in CD1 mouse at 5 mg/kg, iv by HPLC coupled to tandem mass spectrometry. It counts as ADME, organism-based. Further details: dose 5 mg/kg, route intravenous, time infinity. The settings on record: in vivo. The method in brief:
(§3)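 Adult female CD-1 mice received 5 mg/kg by both the iv and the oral-gavage route. Two vehicles were used: PEG 400/dimethylacetamide/water (45/10/45, pH 5.8), or PEG 300/propylene glycol/water (55/25/20, pH 5.9). Blood samples were collected and drug was quantified by HPLC-tandem MS.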

Data set [19] is described as follows: Terminal half life in CD1 mouse at 5 mg/kg, po by HPLC coupled to tandem mass spectrometry. The data set is classed as ADME, organism-based. The settings on record: in vivo, read-out: beta t1/2 (converted). Summed up: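 Adult female CD-1 mice were given oral gavage at 5 mg/kg in a formulated solution, either PEG 400/dimethylacetamide/water (45/10/45, pH 5.8) or PEG 300/propylene glycol/water (55/25/20, pH 5.9). Blood samples were analysed for drug by HPLC-tandem MS, and the terminal half-life was derived.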

A short description of data set [20]: AUC (0 to infinity) in CD1 mouse at 5 mg/kg, po by HPLC coupled to tandem mass spectrometry. The data set is classed as ADME, organism-based. Further details: dose 5 mg/kg, route oral, time infinity. The settings on record: in vivo. The method in brief: as §3
The nature of data set [21]: Volume of distribution at steady state in CD1 mouse at 5 mg/kg, iv by HPLC coupled to tandem mass spectrometry. It counts as ADME, organism-based. The settings on record: in vivo, read-out: Vdss. Summed up:
as §3

Data set [22] can be described thus: Tmax in CD1 mouse at 5 mg/kg, po by HPLC coupled to tandem mass spectrometry. The settings on record: in vivo. The data set is classed as ADME, organism-based. The method in brief: as §3
Data set [23] can be described thus: Cmax in CD1 mouse at 5 mg/kg, po by HPLC coupled to tandem mass spectrometry. It counts as ADME, organism-based. The settings on record: in vivo. Details: dose 5 mg/kg, route oral. The method in brief: as §3
Data set [24] is described as follows: Clearance in CD1 mouse at 5 mg/kg, iv by HPLC coupled to tandem mass spectrometry. It counts as ADME, organism-based. The settings on record: in vivo. Summed up: as §3
The nature of data set [25]: Stability in mouse liver microsomes assessed as compound remaining at 1 uM incubated for 1 hr in presence of NADPH by LC/MS/MS method. It counts as ADME. Summed up:
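Compound at 1 μM final (from a 1 mg/mL DMSO stock) was incubated with mouse or human liver microsomes (0.5 mg/mL protein) in 100 mM potassium phosphate, pH 7.4, at 37 °C with shaking, with or without 1 mM NADPH. Samples were taken over 0–120 min and tested in duplicate. Reactions were quenched with cold acetonitrile plus internal standard and analyzed by LC/MS/MS.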
For orientation: Liver microsomes are vesicles of endoplasmic reticulum, rich in cytochrome P450 enzymes.

Consider `O=C(O)c1cnc(Oc2ccc3c(c2)B(O)OC3)cn1`, for which the survival at 33 mg/kg in data set [1] was 100%; in data set [11] it was 100%; in [12], 40%; in data set [17], 40%. In addition, the survival at 100 mg/kg turned out to be 100% in data set [2]; 60% in data set [5]; 100% in data set [7]; 0% in data set [8]; 60% in data set [13]. Besides, in [3], the survival at 1 mg/kg is 100%. Further, the survival at 11 mg/kg was 100% in data set [4], 0% in data set [9] and 100% in [15]. Besides, the survival at 3 mg/kg is 100% in data set [6], 100% in data set [10], 100% in data set [14] and 60% in data set [16].

Regarding `O=C(O)c1ccc(Oc2ccc3c(c2)B(O)OC3)cn1`, the results for the survival at 33 mg/kg in data set [1], in data set [11] and in data set [12] were 100%, 100% and 0%, respectively. Also, the figures for the survival at 100 mg/kg in [2], in data set [7] and in [13] were 100%, 100% and 0%, respectively. The survival at 1 mg/kg in [3] was 100%. Moreover, the survival at 11 mg/kg in [4] and in data set [15] was 100% throughout. In addition, the survival at 3 mg/kg in data set [6] turned out to be 100%; in data set [10], 100%; in data set [14], 100%; in data set [16], 60%.

`COC(=O)c1cnc(Oc2ccc3c(c2)B(O)OC3)cn1`: the survival at 33 mg/kg in data set [1], in [11], in data set [12] and in data set [17] was 100% in each case. The survival at 100 mg/kg in [2], in data set [5], in data set [7], in [8] and in [13] was 100% each time. Further, the survival at 1 mg/kg in [3] came out at 100%. In addition, the results for the AUC(0-inf) in data set [18] and in data set [20] were 0.4 µg·h/mL and 0.1 µg·h/mL, respectively. In addition, the survival at 11 mg/kg in [4] worked out at 100%; in [9], 0%; in [15] it was 100%. In addition, the half-life in data set [19] was 60 min. The survival at 3 mg/kg in [6], in data set [10], in data set [14] and in [16] was 100% throughout. Further, the Vd in [21] was found to be 0.926 L/kg. The Tmax in [22] was 15 min. Also, the Cmax in [23] is 0.16 µg/mL. Also, the clearance in [24] was 12.5 L/h/kg. Further, the Stability in data set [25] is 0%.

On to `NC(=O)c1cnc(Oc2ccc3c(c2)B(O)OC3)cn1`, for which the survival at 33 mg/kg came to 100% in [1], 100% in data set [11] and 60% in [12]. The survival at 100 mg/kg was found to be 100% in data set [2], 100% in data set [7] and 60% in [13]. Moreover, in data set [3], the survival at 1 mg/kg is 100%. Also, the total exposure AUC(0-inf) in data set [18] was found to be 2.2 µg·h/mL; in [20] it was 2.29 µg·h/mL. Also, the survival at 11 mg/kg in data set [4] and in [15] was 100% in each case. Moreover, the half-life in data set [19] is 126 min. In addition, the survival at 3 mg/kg in data set [6] stood at 100%; in data set [10] it was 100%; in data set [14] it was 100%; in data set [16], 80%. The Vd in [21] was found to be 0.973 L/kg. For the same compound, in data set [22], the Tmax is 15 min. Moreover, the Cmax in [23] was 1.38 µg/mL. In data set [24], this compound had a clearance of 2.26 L/h/kg. Further, in [25], the Stability came out at 97%.

In general, AUC(0-inf) refers to total exposure, with the tail of the curve extrapolated. A word on the Tmax: it is the time from dosing to the highest level. In general, Cmax refers to the highest concentration seen after dosing. By clearance is commonly meant the volume of plasma or blood freed of the substance per unit of time.
